Results taken from ChEMBL document CHEMBL5046287 (J Med Chem, 2022).
Activity calls are given as the source filed them. The calls are words filed in the database; no cut-off is given here.

Columns and labels:
[1] = target: T1, Aldehyde dehydrogenase, dimeric NADP-preferring (Homo sapiens) (UniProt P30838); experiment: Inhibition of N-terminal-His6 tagged recombinant human ALDH3A1 assessed as remaining enzyme activity by measuring fluorescence of NADPH using 4-NBA and NADP+ as substrate at 10 uM by fluorimetric analysis relative to control
T1 sequence (whole entry): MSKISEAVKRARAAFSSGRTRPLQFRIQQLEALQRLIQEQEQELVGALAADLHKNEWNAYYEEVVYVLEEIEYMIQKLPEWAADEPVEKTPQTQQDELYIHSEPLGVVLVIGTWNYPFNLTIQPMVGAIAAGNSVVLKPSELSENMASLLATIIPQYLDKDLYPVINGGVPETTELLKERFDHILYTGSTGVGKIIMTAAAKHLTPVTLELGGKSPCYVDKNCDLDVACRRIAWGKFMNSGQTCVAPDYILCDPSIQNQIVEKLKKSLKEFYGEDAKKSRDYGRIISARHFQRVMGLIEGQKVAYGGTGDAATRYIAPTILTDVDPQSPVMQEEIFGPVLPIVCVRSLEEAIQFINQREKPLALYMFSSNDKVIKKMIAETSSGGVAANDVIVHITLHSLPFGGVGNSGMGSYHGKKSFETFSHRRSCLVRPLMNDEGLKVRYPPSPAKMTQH
Method in brief: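 Single-point screen at 10 μM inhibitor, 1% DMSO final. Enzyme in 50 mM Tris–HCl, 5 mM DTT, pH 8.0, with 1 mM NADP+ and 4-NBA at 31 and 250 μM. NADPH fluorescence (ex 340/em 460 nm) or absorbance at 340 nm. Enzyme kept 50–100-fold below substrate; result is % remaining activity.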

[2] = tested on: PC-3; experiment: Antiproliferative activity against human PC-3 cells expressing ALDH1A1 and ALDH3A1 assessed as reduction in cell survival measured after 96 hrs by MTT assay; format: functional, cell-based; conditions: PC-3, 96 h
Method in brief: (§1)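 Adherent prostate cancer cells seeded in 96-well plates, left overnight at 37 °C, 5% CO2, 100% humidity, then exposed to compounds at 12.5–200 μM for 96 h. Read-out: MTT (0.5 mg/mL) added for 4 h at 37 °C, formazan dissolved in DMSO, absorbance at 540 nm. IC50 from five-dose screen.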

[3] = tested on: LNCaP; experiment: Antiproliferative activity against human LNCaP cells expressing ALDH1A3 assessed as reduction in cell survival measured after 96 hrs by MTT assay; format: functional, cell-based; method in brief: as §1
[4] = tested on: DU-145; experiment: Antiproliferative activity against human DU145 cells expressing ALDH1A1 assessed as reduction in cell survival measured after 96 hrs by MTT assay; format: functional, cell-based; conditions: DU-145, 96 h; method in brief: as §1
[5] = tested on: H415; experiment: Cytotoxicity against human H415/15 cells assessed as reduction in cell viability incubated for 72 hrs by AlamarBlue staining based analysis; format: functional; conditions: dose 50-200 µM
Method in brief: (§2)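 Primary prostate epithelial cells (cancer from radical prostatectomy, BPH from transurethral resection) plated 5000 cells/well in SCM for 24 h at 37 °C, 5% CO2, then given inhibitor alone at 50 or 200 μM (200 mM DMSO stocks) for 72 h. Alamar Blue at 10% of volume for 1–4 h. Viability is % of DMSO control; triplicate, mean.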

[6] = tested on: H568; experiment: Cytotoxicity against human H568/15 RM cells assessed as reduction in cell viability incubated for 72 hrs by AlamarBlue staining based analysis; format: functional; conditions: dose 50-200 µM; method in brief: as §2
[7] = tested on: H431; experiment: Cytotoxicity against human H431/14 LM cells assessed as reduction in cell viability incubated for 72 hrs by AlamarBlue staining based analysis; format: functional; conditions: dose 50-200 µM; method in brief: as §2
[8] = tested on: H488; experiment: Cytotoxicity against human H488/14 RM cells assessed as reduction in cell viability incubated for 72 hrs by AlamarBlue staining based analysis; format: functional; conditions: dose 50-200 µM; method in brief: as §2
[9] = tested on: H517; experiment: Cytotoxicity against human H517/15 RM cells assessed as reduction in cell viability incubated for 72 hrs by AlamarBlue staining based analysis; format: functional; conditions: dose 50-200 µM; method in brief: as §2
[10] = tested on: H415; experiment: Cytotoxicity against human H415/15 cells assessed as reduction in cell viability at 50 to 200 uM incubated for 72 hrs in presence of docetaxel by AlamarBlue staining based analysis; format: functional; conditions: dose 50-200 µM
Method in brief: (§3)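 Primary prostate epithelial cells (radical prostatectomy cancer or transurethral resection BPH) seeded at 5000 cells/well in SCM, 24 h at 37 °C, 5% CO2. Treated with inhibitor at 50 or 200 μM plus 1 nM docetaxel (DMSO stocks 200 mM) for 72 h. Alamar Blue added at 10% volume, 1–4 h at 37 °C. Viability is % of DMSO-treated control; triplicate, mean; paired two-tailed t-test.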

[11] = tested on: H568; experiment: Cytotoxicity against human H568/15 RM cells assessed as reduction in cell viability at 50 to 200 uM incubated for 72 hrs in presence of docetaxel by AlamarBlue staining based analysis; format: functional; conditions: dose 50-200 µM; method in brief: as §3
[12] = tested on: H431; experiment: Cytotoxicity against human H431/14 LM cells assessed as reduction in cell viability at 50 to 200 uM incubated for 72 hrs in presence of docetaxel by AlamarBlue staining based analysis; format: functional; conditions: dose 50-200 µM; method in brief: as §3
[13] = tested on: H488; experiment: Cytotoxicity against human H488/14 RM cells assessed as reduction in cell viability at 50 to 200 uM incubated for 72 hrs in presence of docetaxel by AlamarBlue staining based analysis; format: functional; conditions: dose 50-200 µM; method in brief: as §3
[14] = tested on: H517; experiment: Cytotoxicity against human H517/15 RM cells assessed as reduction in cell viability at 50 to 200 uM incubated for 72 hrs in presence of docetaxel by AlamarBlue staining based analysis; format: functional; conditions: dose 50-200 µM; method in brief: as §3
[15] = target: T1, Aldehyde dehydrogenase, dimeric NADP-preferring (Homo sapiens); experiment: Inhibition of N-terminal-His6 tagged recombinant human ALDH3A1 using 4-NBA as substrate in absence of NADP+ by fluorimetric analysis
Method in brief: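 The standard 5-min preincubation of enzyme with inhibitor was run without NADP+, and compared with preincubation including cofactor. Fluorimetric NADPH read-out; mean ± SE.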

[16] = target: T2, Aldehyde dehydrogenase 1A1 (Homo sapiens, UniProt P00352); experiment: Substrate activity at N-terminal-His6 tagged recombinant human ALDH1A1 at 10 uM […] by fluorimetric analysis relative to hexanal; format: ADME
T2 sequence (P00352 whole entry): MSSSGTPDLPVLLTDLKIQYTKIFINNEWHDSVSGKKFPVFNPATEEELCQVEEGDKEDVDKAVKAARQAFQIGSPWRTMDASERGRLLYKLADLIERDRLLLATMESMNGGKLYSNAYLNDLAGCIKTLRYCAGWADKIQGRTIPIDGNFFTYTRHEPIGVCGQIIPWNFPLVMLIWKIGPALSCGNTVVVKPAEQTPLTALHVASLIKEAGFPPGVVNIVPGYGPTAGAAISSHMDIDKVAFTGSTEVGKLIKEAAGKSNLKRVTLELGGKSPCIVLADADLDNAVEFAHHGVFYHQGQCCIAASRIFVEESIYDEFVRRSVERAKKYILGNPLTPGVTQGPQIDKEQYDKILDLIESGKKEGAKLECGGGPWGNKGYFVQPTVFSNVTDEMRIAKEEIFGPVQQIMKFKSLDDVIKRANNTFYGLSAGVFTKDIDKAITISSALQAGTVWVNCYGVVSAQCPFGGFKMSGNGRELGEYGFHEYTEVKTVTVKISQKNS
Method in brief: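 Compound at 10 μM used as substrate in place of hexanal. Buffer 50 mM HEPES, 0.5 mM EDTA, 0.5 mM DTT, pH 8.0, with 500 μM NAD+. NADH fluorescence (ex 340/em 460 nm). Activity given as % of that with 10 μM hexanal; mean ± SE.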

[17] = target: T3, Aldehyde dehydrogenase, dimeric NADP-preferring (Homo sapiens, UniProt P30838); experiment: Substrate activity at N-terminal-His6 tagged recombinant human ALDH3A1 at 10 uM […] by fluorimetric analysis relative to 4-NBA; format: ADME
T3 sequence (P30838 whole entry): T1 sequence (whole entry)
Method in brief: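 Compound at 10 μM used as substrate in place of 4-NBA. Buffer 50 mM Tris–HCl, 5 mM DTT, pH 8.0, with 1 mM NADP+. NADPH fluorescence (ex 340/em 460 nm). Activity given as % of that with 10 μM 4-NBA; mean ± SE.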

Row | Compound | Activity [1] [%] | Activity [5] | Activity [6] | Activity [7] | Activity [8] | Activity [9] | further results
1 | CCCN(CCC)c1ccc(C=O)cc1 | < 15 |  |  |  |  |  | 
2 | CCCN(CCC)c1ccc(C=O)cc1C | < 15 |  |  |  |  |  | IC50 [2]: 106 µM; IC50 [3]: 61 µM; IC50 [4]: 103 µM
3 | CCCN(CCC)c1ccc(C=O)cc1Cl | < 15 |  |  |  |  |  | 
4 | CCCN(CCC)c1ccc(C=O)cc1OC |  |  |  |  |  |  | IC50 [2]: 75 µM; IC50 [3]: 50 µM; IC50 [4]: 71 µM
5 | CCN(CC)c1ccc(C=O)cc1 |  | Dose-Dependent Effect | Dose-Dependent Effect | Dose-Dependent Effect | Dose-Dependent Effect | Dose-Dependent Effect | 
6 | CCCN(CCC)c1ccc(C=O)cc1[N+](=O)[O-] | < 15 | Dose-Dependent Effect | Dose-Dependent Effect | Dose-Dependent Effect | Dose-Dependent Effect | Dose-Dependent Effect | Activity [10]: Active; Activity [11]: Active; Activity [12]: Active; Activity [13]: Active; Activity [14]: Active; inhibition [15]: Active
7 | CCCN(CCC)c1ccc(C=O)cc1Br | < 15 | Dose-Dependent Effect | Dose-Dependent Effect | Dose-Dependent Effect | Dose-Dependent Effect | Dose-Dependent Effect | Activity [16]: 3.14%; Activity [17]: < 5%; Activity [10]: Active; Activity [11]: Active; Activity [12]: Active; Activity [13]: Active; Activity [14]: Active
